Measurements from ChEMBL document CHEMBL3774351, “Three stories on Eph kinase inhibitors: From in silico discovery to in vivo validation” (Eur J Med Chem, 2016).

Tests used:
[1] = Half life in human liver microsomes at 0.1 uM up to 60 mins by HPLC-MS/MS analysis
Mus musculus [2] = assay: Toxicity in nude mouse xenografted with human MDA-MB-231 cells assessed as reduction in body weight at 50 mg/kg, bid administered for 21 days measured during the treatment period; format: organism-based; parameters: scale not given: the % may be the effect or the level left; conditions: in vivo, 504 h
Outline: (§1)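 MDA-MB-231 xenografts in nude mice, treatment started at median tumor volume 108 mm3. Oral gavage of 50 mg/kg twice daily (100 mg/kg/day) for 21 days versus vehicle cohort, 9 animals per cohort. Median tumor volume followed over time. Mean body weight monitored through the treatment period.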

HUVEC [3] = assay: Antiangiogenic activity in HUVEC assessed as inhibition of VEGF-A-induced angiogenic sprouting by spheroid-based sprouting assay; conditions: Homo sapiens
MDA-MB-231 = assay: Antitumor activity against human MDA-MB-231 cells xenografted in nude mouse assessed as tumor growth inhibition at 50 mg/kg, bid administered for 21 days relative to control; format: functional; conditions: MDA-MB-231, 504 h; outline: as §1
Mus musculus [4] = assay: AUClast in CD-1 (ICR) mouse at 1 mg/kg, iv; format: ADME, organism-based; parameters: dose 1 mg/kg, route intravenous, time 0 - last; conditions: in vivo
HUVEC [5] = assay: Antiangiogenic activity in HUVEC assessed as reduction in tube length after 15 hrs by matrigel assay; format: functional, cell-based; conditions: Homo sapiens
Outline: (§2)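 HUVEC seeded on Matrigel and incubated with compound for 15 h. Tube length, total branching points and total loops quantified against untreated control cells. Dose-response curves used to derive IC50 for each read-out. Measurements done at least in triplicate, SEM shown.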

HUVEC [6] = assay: Antiangiogenic activity in HUVEC assessed as reduction in number of loops after 15 hrs by matrigel assay; format: functional, cell-based; conditions: Homo sapiens; outline: as §2
HUVEC [7] = assay: Antiangiogenic activity in HUVEC assessed as reduction in branching points after 15 hrs by matrigel assay; format: functional, cell-based; conditions: Homo sapiens; outline: as §2
HUVEC [8] = assay: Antiangiogenic activity in HUVEC assessed as reduction in branching points at 1 uM after 15 hrs by matrigel assay; format: functional; conditions: Homo sapiens
HUVEC [9] = assay: Antiangiogenic activity in HUVEC assessed as reduction in number of loops at 1 uM after 15 hrs by matrigel assay; format: functional; conditions: Homo sapiens
Ephrin type-B receptor 4 = biological target: T1, Ephrin type-B receptor 4 (Homo sapiens, UniProt P54760); assay: Inhibition of N-terminal GST-fused His6-tagged human recombinant EphB4
T1 sequence (P54760 whole entry): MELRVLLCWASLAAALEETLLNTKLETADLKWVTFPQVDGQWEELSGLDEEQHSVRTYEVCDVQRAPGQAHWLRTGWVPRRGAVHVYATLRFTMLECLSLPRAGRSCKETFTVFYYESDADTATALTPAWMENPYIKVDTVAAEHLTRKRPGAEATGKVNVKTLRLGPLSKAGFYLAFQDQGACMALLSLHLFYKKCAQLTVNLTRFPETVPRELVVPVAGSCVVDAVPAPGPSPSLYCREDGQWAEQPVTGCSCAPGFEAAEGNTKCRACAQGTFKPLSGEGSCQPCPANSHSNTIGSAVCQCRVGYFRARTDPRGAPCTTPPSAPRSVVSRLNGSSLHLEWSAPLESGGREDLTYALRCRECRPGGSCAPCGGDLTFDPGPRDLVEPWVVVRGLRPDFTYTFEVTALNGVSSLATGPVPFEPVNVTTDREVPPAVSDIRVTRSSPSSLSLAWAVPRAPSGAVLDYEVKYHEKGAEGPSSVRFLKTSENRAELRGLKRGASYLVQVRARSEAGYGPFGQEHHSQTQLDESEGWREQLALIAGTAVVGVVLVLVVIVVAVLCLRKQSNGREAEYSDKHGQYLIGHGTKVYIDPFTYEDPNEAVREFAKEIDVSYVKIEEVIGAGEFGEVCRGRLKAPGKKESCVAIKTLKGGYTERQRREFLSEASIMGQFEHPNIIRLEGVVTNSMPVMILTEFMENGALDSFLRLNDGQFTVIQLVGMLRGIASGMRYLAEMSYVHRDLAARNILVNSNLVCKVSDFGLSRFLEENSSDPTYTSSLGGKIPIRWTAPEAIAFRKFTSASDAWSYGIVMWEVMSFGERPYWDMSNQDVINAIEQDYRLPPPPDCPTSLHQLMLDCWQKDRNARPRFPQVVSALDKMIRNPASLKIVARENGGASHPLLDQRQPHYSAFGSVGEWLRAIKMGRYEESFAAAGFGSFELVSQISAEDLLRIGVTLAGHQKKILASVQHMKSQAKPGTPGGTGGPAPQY
Outline: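 EphB4 FRET enzymatic assay measuring inhibition of phosphorylation of a synthetic substrate, with ATP at Km.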

CC(C)NCC(O)COc1cccc2ccccc12 (stereo unspecified) [PROPRANOLOL]
half-life at 1 h, 0.1 µM [1]: > 1 h

Cc1ccc(O)cc1-n1c(N)c(C(N)=O)c2nc3ccccc3nc21
Activity (Mus musculus [2]): <= 16%
IC50 (HUVEC [3]): 1500 nM
inhibition in vivo at 50 mg/kg (MDA-MB-231): 80%
AUClast (Mus musculus [4]): 39 ng·h/mL

COc1ccccc1-n1c(-c2ccc(O)cc2C)cn2c3c(=O)[nH]c(=O)n(C)c3nc12
IC50 (HUVEC [5]): 1700 nM
IC50 (HUVEC [6]): 71 nM
IC50 (HUVEC [7]): 191 nM
inhibition at 1 µM (HUVEC [8]): 87%
inhibition at 1 µM (HUVEC [9]): 97%

COc1cccc(-n2c(N)c(C(N)=O)c3nc4ccccc4nc32)c1
IC50 (Ephrin type-B receptor 4): 300 nM
